Source: ChEMBL document CHEMBL1124143, “Nonisomerizable analogues of (Z)- and (E)-4-hydroxytamoxifen. Synthesis and endocrinological properties of substituted diphenylbenzocycloheptenes” (1988)
One block for each molecule: values may come before it.

What was measured:
[1] = test system: MCF7; test: Inhibition of MCF-7 human mammary tumor cell proliferation at 1*10e-8M; format: functional
How it was run: (§1)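 MCF-7 cells were plated at 5000 cells/mL. […] Cell number was read as colour intensity at 540 nm. Values are means of optical density from four separate cultures, […]. Statistics were one-way ANOVA with Newman-Keuls test.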

[2] = test system: MCF7; test: Inhibition of 1*10e-7 M estradiol induced proliferation of MCF-7 human mammary tumor cells at 1*10e-7 M; format: functional; how it was run: as §1
[3] = test system: MCF7; test: Inhibition of 1*10e-7 M estradiol induced proliferation of MCF-7 human mammary tumor cells at 1*10e-6 M; format: functional; how it was run: as §1
[4] = test system: MCF7; test: Inhibition of 1*10e-7 M estradiol induced proliferation of MCF-7 human mammary tumor cells at 1*10e-8M; format: functional; how it was run: as §1
[5] = test system: MCF7; test: Inhibition of MCF-7 human mammary tumor cell proliferation at 1*10e-7 M; format: functional; how it was run: as §1
[6] = test system: MCF7; test: (§2) Inhibition of 1*10e-8M estradiol induced proliferation of MCF-7 human mammary tumor cells; format: functional; how it was run: as §1
[7] = test system: MCF7; test: Inhibition of MCF-7 human mammary tumor cell proliferation at 1*10e-6 M; format: functional; how it was run: as §1
[8] = test system: MCF7; test: Inhibition of MCF-7 human mammary tumor cell proliferation; format: functional; how it was run: as §1
[9] = biological target: T1, Estrogen receptor (Rattus norvegicus) (UniProt P06211+Q62986); test: In vivo uterotrophic effect in estradiol stimulated immature rats; format: functional, organism-based
How it was run: (§3)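 Immature female Sprague-Dawley rats got daily subcutaneous injections of compound in 0.1 mL peanut oil for 3 days and were killed on day 4. Read-out was uterine weight (mg).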

[10] = biological target: Estrogen receptor (Homo sapiens) (UniProt Q92731+P03372); test: Inhibition of [3H]estradiol binding to Estrogen receptor of MCF-7 cell lysate […]; format: cell-based
[11] = test system: MCF7; test: as §2; format: functional; how it was run: as §1; remark: listed apart in the source
[12] = biological target: T1, Estrogen receptor (Rattus norvegicus); test: In vivo anti-uterotrophic effect in 0.2 ug estradiol benzoate stimulated immature rats at 20 ug; format: functional, organism-based; how it was run: as §3
[13] = biological target: T1, Estrogen receptor (Rattus norvegicus); test: In vivo anti-uterotrophic effect in 0.2 ug estradiol benzoate stimulated immature rats at 5 ug; format: functional, organism-based; how it was run: as §3
[14] = test system: MCF7; test: Inhibition of 1*10e-8M estradiol induced proliferation of MCF-7 human mammary tumor cells at 1*10e-7 M; format: functional; how it was run: as §1
[15] = test system: MCF7; test: Inhibition of MCF-7 human mammary tumor cell proliferation 1*10e-7 M; format: functional; how it was run: as §1
[16] = biological target: T1, Estrogen receptor (Rattus norvegicus); test: In vivo anti-uterotrophic effect in 0.2 ug estradiol benzoate stimulated immature rats at 10 ug; format: functional, organism-based; how it was run: as §3
[17] = biological target: T1, Estrogen receptor (Rattus norvegicus); test: In vivo anti-uterotrophic effect in 0.2 ug estradiol benzoate stimulated immature rats at 25 ug; format: functional, organism-based; how it was run: as §3
[18] = biological target: T1, Estrogen receptor (Rattus norvegicus); test: In vivo anti-uterotrophic effect in 0.2 ug estradiol benzoate stimulated immature rats at 12.5 ug; format: functional, organism-based; how it was run: as §3
[19] = biological target: T1, Estrogen receptor (Rattus norvegicus); test: In vivo anti-uterotrophic effect in 0.2 ug estradiol benzoate stimulated immature rats at 50 ug; format: functional, organism-based; how it was run: as §3

SMILES: CN(C)CCOc1ccc2c(c1)CCCC(c1ccccc1)=C2c1ccc(O)cc1
Optical density [1]: 0.44
Optical density [2]: 0.566
Optical density [3]: 0.363
Optical density [4]: 0.659
Optical density [5]: 0.328
Optical density [6]: 0.707
Optical density [7]: 0.162
Optical density [8]: 0.337

Uterine weight [9]: 108
SMILES: C[C@]12CC[C@@H]3c4ccc(OC(=O)c5ccccc5)cc4CC[C@H]3[C@@H]1CC[C@@H]2O

relative binding affinity (RBA) [10]: 1.5
Uterine weight [12]: 71
Uterine weight [13]: 75
Uterine weight [16]: 72
SMILES: CN(C)CCOc1ccc(C2=C(c3ccccc3)CCCc3cc(O)ccc32)cc1
Optical density [1]: 0.126
Optical density [3]: 0.068
Optical density [6]: 0.727
Optical density [11]: 0.52
Optical density [7]: 0.083
Optical density [14]: 0.147
Optical density [15]: 0.066
Optical density [8]: 0.417

Uterine weight [17]: 75
Uterine weight [18]: 92
Uterine weight [19]: 77
SMILES: CN(C)CCOc1ccc(C2=C(c3ccccc3)CCCc3ccccc32)cc1
